The values that follow come from ChEMBL document CHEMBL2331122, “Cytotoxic polyketide derivatives from the South China Sea sponge Plakortis simplex” (J Nat Prod, 2013).

Structures can show the parent of a compound that is named as a salt.

Broadly, the IC50 is the point on the concentration scale where inhibition reaches its midpoint. A lower IC50 goes with higher potency. One may read the inhibition as the percentage by which the read-out fell short of the control. A lower inhibition goes with little suppression.

For one assay, the system named is Bel-7402. Description: Cytotoxicity against human Bel7402 cells after 72 hrs by MTT assay. Format: functional, cell-based. As to conditions: Bel-7402, 72 h. The procedure, abridged:
(§1)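 Human tumour cells plated 24 h ahead, then exposed continuously to a range of compound concentrations for 72 h. Viability read by MTT. Adriamycin served as positive control. IC50 is the concentration giving 50% inhibition of control growth. Three independent experiments, each in triplicate.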

The next assay has as its system A549. The assay is described as follows: Cytotoxicity against human A549 cells after 72 hrs by MTT assay. Format: functional, cell-based. As to conditions: A549, 72 h. The procedure, abridged: (§2)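 Human tumour cells plated 24 h ahead, then exposed continuously to a range of compound concentrations for 72 h. Viability read by MTT. Adriamycin served as positive control. Three independent experiments, each in triplicate.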
(Tetrazolium dyes change colour on reduction, which living cells bring about.)

For a further assay, the system named is HeLa. The assay is described as follows: Cytotoxicity against human HeLa cells after 72 hrs by MTT assay. It is filed as functional, cell-based. In a few lines: as §1
For another assay, the system named is K562. The assay is described as follows: Cytotoxicity against human K562 cells after 72 hrs by MTT assay. As to conditions: K562, 72 h. It is filed as functional, cell-based. The procedure, abridged:
as §2

The target of assay [1] is Hepatocyte growth factor receptor (Homo sapiens) (UniProt P08581). Description: Inhibition of c-Met (unknown origin) at 1 uM after 60 mins by ELISA relative to control. In a few lines:
(§3)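 ELISA tyrosine kinase assay. Compounds added in DMSO (1% v/v), which was also the negative control; SU11274 (1 μM) was the positive control. Reaction run 60 min at 37 °C. pTyr detected by PY99 plus HRP anti-mouse IgG (30 min, 37 °C), developed with OPD/H2O2, read at 490 nm. Percent inhibition calculated.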
For orientation: ELISA stands for enzyme-linked immunosorbent assay.

Assay [2] shares this target. Description: Inhibition of c-Met (unknown origin) at 10 uM after 60 mins by ELISA relative to control. In a few lines:
as §3

Chain of Hepatocyte growth factor receptor (Homo sapiens) (P08581 whole entry): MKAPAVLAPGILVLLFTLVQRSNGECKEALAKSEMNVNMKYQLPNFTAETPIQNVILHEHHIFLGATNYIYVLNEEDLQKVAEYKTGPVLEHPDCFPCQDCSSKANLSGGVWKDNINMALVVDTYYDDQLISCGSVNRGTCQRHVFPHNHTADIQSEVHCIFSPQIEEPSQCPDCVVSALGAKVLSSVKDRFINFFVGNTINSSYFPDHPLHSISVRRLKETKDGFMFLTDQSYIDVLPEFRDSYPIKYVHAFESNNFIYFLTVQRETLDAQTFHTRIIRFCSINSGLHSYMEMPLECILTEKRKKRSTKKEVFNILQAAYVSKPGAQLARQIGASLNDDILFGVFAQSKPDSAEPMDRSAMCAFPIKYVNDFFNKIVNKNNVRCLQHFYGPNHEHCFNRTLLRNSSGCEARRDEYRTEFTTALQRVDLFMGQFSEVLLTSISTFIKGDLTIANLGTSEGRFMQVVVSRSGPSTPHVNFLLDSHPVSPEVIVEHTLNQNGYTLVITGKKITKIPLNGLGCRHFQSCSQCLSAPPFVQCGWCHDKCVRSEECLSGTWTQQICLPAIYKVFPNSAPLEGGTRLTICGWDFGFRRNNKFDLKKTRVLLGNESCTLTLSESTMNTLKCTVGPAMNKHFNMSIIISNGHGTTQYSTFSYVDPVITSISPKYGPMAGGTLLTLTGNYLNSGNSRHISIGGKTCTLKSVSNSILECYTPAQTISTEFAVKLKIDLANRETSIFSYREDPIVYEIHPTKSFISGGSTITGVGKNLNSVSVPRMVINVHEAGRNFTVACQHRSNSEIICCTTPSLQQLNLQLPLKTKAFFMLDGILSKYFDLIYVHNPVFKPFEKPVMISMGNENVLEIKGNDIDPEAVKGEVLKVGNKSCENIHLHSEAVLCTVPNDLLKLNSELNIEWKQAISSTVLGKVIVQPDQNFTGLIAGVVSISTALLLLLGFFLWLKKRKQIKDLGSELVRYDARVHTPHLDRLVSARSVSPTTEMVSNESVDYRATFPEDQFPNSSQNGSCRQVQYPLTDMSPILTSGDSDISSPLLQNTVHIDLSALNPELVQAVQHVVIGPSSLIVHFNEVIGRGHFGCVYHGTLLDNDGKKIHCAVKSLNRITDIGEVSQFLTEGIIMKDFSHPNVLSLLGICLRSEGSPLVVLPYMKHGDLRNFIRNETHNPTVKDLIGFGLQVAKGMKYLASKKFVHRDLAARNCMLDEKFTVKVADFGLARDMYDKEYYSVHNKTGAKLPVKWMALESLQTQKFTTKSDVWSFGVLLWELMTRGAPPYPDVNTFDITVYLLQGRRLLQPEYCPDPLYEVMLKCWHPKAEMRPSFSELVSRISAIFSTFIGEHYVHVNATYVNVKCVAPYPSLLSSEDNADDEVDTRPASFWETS

Consider `CC/C=C/[C@H](CC)C[C@]1(CC)C=C(CC)/C(=C/C(=O)OC)O1`, for which the 50% inhibitory concentration (IC50) is greater than 100 µM with Bel-7402, greater than 100 µM in the assay on A549, 2.6 µM with HeLa and 0.8 µM in the assay with K562.

On to `CCCC[C@H](CC)C[C@]1(CC)C=C(CC)/C(=C/C(=O)OC)O1`, for which the IC50 in the assay with Bel-7402 is greater than 100 µM; with A549, greater than 100 µM; with HeLa, 4.2 µM; in the assay with K562, 5.3 µM.

As for `CCCCC(C)Cc1cc(CC)c(CC(=O)O)o1` (configuration not stated) [PLAKORSIN D], the IC50 with Bel-7402, in the assay with A549, with HeLa and with K562 was greater than 100 µM throughout.

As for `CCCCC(CC)C[C@]1(CC)O[C@H]1[C@]1(CC)C=CC(=O)O1` (some centres not stated) [PLAKORTOXIDE B], the IC50 in the assay with Bel-7402 was greater than 100 µM; in the assay on A549, greater than 100 µM; with HeLa, greater than 50 µM; with K562, greater than 100 µM.

Turning to `CCC[C@@H]1[C@@H](C)C[C@](O)(CC)[C@H]1[C@]1(CC)OC(=O)C[C@@H]1O` [SIMPLEXTONE D], the IC50 with Bel-7402 is greater than 100 µM; in the assay with A549 it was greater than 100 µM; with HeLa it was greater than 50 µM; in the assay with K562 it was greater than 100 µM.

In the assay on HeLa, `COc1cccc2c1C(=O)c1c(O)c3c(c(O)c1C2=O)C[C@@](O)(C(=O)CO)C[C@@H]3O[C@H]1C[C@H](N)[C@H](O)[C@H](C)O1` [DOXORUBICIN HYDROCHLORIDE] gave an IC50 of 0.6 µM.

In the case of `CCCCC(C)C[C@]1(CC)O[C@H]1[C@]1(CC)C=CC(=O)O1` (some centres not stated) [PLAKORTOXIDE A], the IC50 in the assay with Bel-7402 was greater than 100 µM; in the assay on A549 it was greater than 100 µM; in the assay with HeLa it was 31.5 µM; in the assay on K562, greater than 50 µM.

For the compound `CCCCC(C)C/C(=C\[C@@]1(CC)OC(=O)C[C@@H]1O)CC` (some centres not stated) [SIMPLEXOLIDE B], the IC50 in the assay on Bel-7402 was greater than 100 µM; in the assay with A549, greater than 100 µM; with HeLa it was 4.7 µM; in the assay with K562 it was 2.2 µM.

Take `CCCCC(C)C/C(=C/[C@@]1(CC)OC(=O)C[C@@H]1O)CC` (some centres not stated) [SIMPLEXOLIDE E]: the IC50 with Bel-7402 is greater than 100 µM; in the assay on A549 it was greater than 100 µM; with HeLa, 31.2 µM; with K562, 49.2 µM.

As for `CC/C=C/[C@H]1C[C@](O)(CC)[C@@H]([C@]2(CC)OC(=O)C[C@@H]2O)[C@@H]1C` [SIMPLEXTONE C], the IC50 with Bel-7402 is greater than 100 µM; with A549, 40.4 µM; in the assay with HeLa, 29 µM; in the assay with K562 it was 19.4 µM. The inhibition in assay [1] amounted to 34.3%; in assay [2], 57.4%.

On to `CCCCC(CC)CC(O)(/C=C(/CC)[C@@H](O)CC(=O)OC)CC` (some centres not stated) [WOODYLIDE B], for which the IC50 was greater than 100 µM in the assay with Bel-7402, 23.6 µM in the assay with A549, 15.9 µM in the assay on HeLa and 20 µM in the assay with K562.

Regarding `CCCCC(C)CC(O)(/C=C(/CC)[C@@H](O)CC(=O)OC)CC` (some centres not stated) [WOODYLIDE A], the IC50 in the assay on Bel-7402 was greater than 100 µM; with A549, 29.3 µM; in the assay with HeLa, 15.5 µM; with K562, 23.8 µM.
